From ChEMBL document CHEMBL1833946, “Synthesis of β-functionalized temoporfin derivatives for an application in photodynamic therapy” (Bioorg Med Chem Lett, 2011)
Active and inactive are the calls of the source. The calls are words filed in the database; no cut-off is given here.

How the values were obtained:
[1] = Chemical stability of the compound; assay type: physicochemical
[2] = test system: HT-29; test: Cytotoxicity against human HT29 cells under dark condition at 2 uM after 24 hrs by XTT assay in presence of 10% heat-inactivated fetal calf serum; assay type: functional, cell-based
Method in brief: (§1)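 HT-29 human colon adenocarcinoma cells seeded at 2 × 10⁴ cells/well. Incubated 24 h with 2 or 10 μM sensitizer (final, diluted from 2 mM DMSO stock) in phenol-red-free RPMI 1640 with 10% FCS. Cells kept without irradiation for dark toxicity. Viability measured by XTT absorbance.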

[3] = test system: HT-29; test: Cytotoxicity against human HT29 cells under dark condition at 10 uM after 24 hrs by XTT assay in presence of 10% heat-inactivated fetal calf serum; assay type: functional, cell-based; method in brief: as §1
[4] = test system: HT-29; test: Phototoxicity against human HT29 cells irradiated with 652 nm diode laser at the rate of 50 J/cm'2 at 2 uM after 24 hrs by XTT assay in presence of 10% heat-inactivated fetal calf serum; assay type: functional, cell-based
Method in brief: (§2)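 HT-29 cells seeded at 2 × 10⁴ cells/well. Loaded 24 h with 2 or 10 μM sensitizer (final; from 2 mM DMSO stock kept dark at 4 °C) in phenol-red-free RPMI 1640 plus 10% FCS. Irradiated at room temperature with a 652 nm diode laser, 100 mW/cm², 50 J/cm². Viability read by XTT absorbance.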

[5] = test system: HT-29; test: Phototoxicity against human HT29 cells irradiated with 652 nm diode laser at the rate of 50 J/cm'2 at 10 uM after 24 hrs by XTT assay in presence of 10% heat-inactivated fetal calf serum; assay type: functional, cell-based; method in brief: as §2

| Stability [1] | SMILES | Activity [2] | Activity [3] | Activity [4] | Activity [5] |
| --- | --- | --- | --- | --- | --- |
| Stable | CCCCCCC1(O)c2nc(c(-c3cccc(O)c3)c3ccc([nH]3)c(-c3cccc(O)c3)c3nc(c(-c4cccc(O)c4)c4ccc([nH]4)c2-c2cccc(O)c2)C=C3)C1(O)CCCCCC (stereo not given) | inactive | inactive | Active | Active |
| Stable | Oc1cccc(-c2c3nc(c(-c4cccc(O)c4)c4ccc([nH]4)c(-c4cccc(O)c4)c4nc(c(-c5cccc(O)c5)c5ccc2[nH]5)C(O)(C(F)(F)F)C4(O)C(F)(F)F)C=C3)c1 (stereo not given) | inactive | inactive | Active | Active |
| Stable | Oc1cccc(-c2c3nc(c(-c4cccc(O)c4)c4ccc([nH]4)c(-c4cccc(O)c4)c4nc(c(-c5cccc(O)c5)c5ccc2[nH]5)C(O)(c2cc(C(F)(F)F)cc(C(F)(F)F)c2)C4(O)c2cc(C(F)(F)F)cc(C(F)(F)F)c2)C=C3)c1 (stereo not given) | inactive | inactive | inactive | Active |
